# Measured values from PubChem BioAssay AID1216 (Sanford-Burnham Center for Chemical Genomics, 2008).
# About 660 (0.35%) of roughly 190,000 compounds were called active. This excerpt belongs to a sample that is enriched for actives. Values without a mark were called inactive.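 How the source made its calls: active means activation factor of 2 or more at 20 µM; inactive means the rest.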
# Target: Mannose-6-phosphate isomerase (Homo sapiens) (UniProt P34949)
# Test: MPI activation at elevated mannose 6-phosphate – biochemical, fluorescence intensity, near-saturating mannose 6-phosphate, primary screen (AID 1216)
# Details: coupled PMI enzyme assay, resazurin fluorescence, 20 min; at 20 µM; hits give high values; 1 = untreated enzyme, 0 = substrate-free blank
# Method in brief: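 Test system: human phosphomannose isomerase with PGI, G6PDH, diaphorase coupling enzymes / Doses: 20 µM compound, 1% DMSO / Times: enzyme reaction with compound 20 min at room temperature / Measured by: Diaphorase-driven resazurin-to-resorufin fluorescence, excitation 544, emission 590 nm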
# Chain of Mannose-6-phosphate isomerase (Homo sapiens) (P34949 whole entry, looked up): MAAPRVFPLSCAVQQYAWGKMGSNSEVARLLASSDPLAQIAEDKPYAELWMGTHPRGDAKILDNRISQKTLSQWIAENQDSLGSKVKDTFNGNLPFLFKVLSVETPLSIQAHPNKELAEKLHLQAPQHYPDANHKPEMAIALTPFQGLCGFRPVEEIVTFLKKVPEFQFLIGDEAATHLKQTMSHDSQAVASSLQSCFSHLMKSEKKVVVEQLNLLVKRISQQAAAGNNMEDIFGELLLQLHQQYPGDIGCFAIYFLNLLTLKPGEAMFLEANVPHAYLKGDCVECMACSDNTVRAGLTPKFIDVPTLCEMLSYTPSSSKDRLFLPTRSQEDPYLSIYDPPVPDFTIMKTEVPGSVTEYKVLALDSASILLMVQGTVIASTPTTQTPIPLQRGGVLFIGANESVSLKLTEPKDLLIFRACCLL
row,SMILES,activation factor
1,CCN(C(=O)COC(=O)c1cc(NS(=O)(=O)c2ccc(Cl)c([N+](=O)[O-])c2)ccc1O)C1CCCCC1,0.9
2,CN(C)CC(C)(C)CNC(=O)c1cc(Br)cc(Br)c1O,0.8
3,S=C(c1ccc(-c2ccccc2)o1)N1CCCCC1,0.9
4,O=C(NCc1ccccc1Cl)C1CCC(CNc2c(N3CCCCC3)c(=O)c2=O)CC1 (configuration not stated),1
5,Cc1nc(C)c(-c2csc(NCCc3ccccc3)n2)s1,1
6,Cc1cc(C2=NNC(=Nc3ccc(S(=O)(=O)N4CCOCC4)cc3)SC2)c(C)n1CC1CCCO1 (configuration not stated),2.1 (active)
7,O=[N+]([O-])c1ccc(N2CCN(S(=O)(=O)c3ccccc3)CC2)cc1N1CCc2ccccc2C1,0.9
8,CC1CCN(C(=O)c2ccc(S(=O)(=O)Cc3cc(F)ccc3F)c([N+](=O)[O-])c2)CC1,0.8
9,O=C1C2C3C=CC(C4CC34)C2C(=O)N1c1nccs1 (configuration not stated),1
10,COc1ccc(/C=C/C(=O)c2cc(Br)ccc(=O)c2O)cc1,2.1 (active)
11,O=C(NNC(=O)c1cccnc1)Nc1ccccc1,1.1
12,COc1ccc(CNc2c(CO)cnc3c2cnn3C)cc1,1
13,COc1ccc(C(=O)Nc2ccc(F)cc2F)cc1,2 (active)
14,COc1ccc(C2CC(c3cccs3)=NN2c2nc(C)c(C(C)=O)s2)cc1OC (configuration not stated),2 (active)
15,Cc1ccc(C2=NN(C(=O)COc3ncnc4ccccc34)C(c3ccco3)C2)cc1 (configuration not stated),0.8
16,CCOC(=O)C1=C(C)NC(C)=C(C(=O)OCC)C1c1ccccn1,1
17,CCOC(=O)N1CCN(C(=O)Cn2cnc3ccccc3c2=O)CC1,1
18,Cc1nn(-c2ccc([N+](=O)[O-])cc2)c(N)c1-c1ccccc1,1
19,CC(C)N(C(=O)Cn1cc(SCC(=O)N2CCCC2)c2ccccc21)C(C)C,1
20,COC(=O)C(=Nc1ccccc1)/C(C(=O)C(=O)N(C)c1ccccc1)=C(\O)c1ccc(Cl)cc1,0.8
21,CCOC(=O)C1=C(C)NC(=O)NC1c1ccccc1 (configuration not stated),1
22,COCCn1c(C)cc(C2=NNC(=Nc3ccc(F)cc3)SC2)c1C,1.3
23,C=CCN(C(=O)c1cc(C)cc(C)c1)C1(C(=O)Nc2ccccc2)CCN(C(C)C)CC1,1
24,C=CCc1ccccc1OCC(=O)N/N=C/c1ccccc1OCC,0.9
25,Cc1ccc(N2C(=O)C3CC3C2=O)cc1 (configuration not stated),1
26,O=C(Nc1cnccn1)c1cccnc1,1
27,CC(CCO)Nc1nc2c([nH]1)c(=O)n(C)c(=O)n2C (configuration not stated),0.9
